The source made the active and inactive calls.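 How the source made its calls: active means mass spectrometry shows covalent labeling of the catalytic serine in PAFAH2, a platelet-activating factor hydrolase; inactive means no covalent labeling of that serine detected.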
Molecular target: Platelet-activating factor acetylhydrolase 2, cytoplasmic (Homo sapiens) (UniProt Q99487)
Assay: covalent labeling of PAFAH2 active-site serine, late-stage follow-up, mechanism study for PAFAH2 inhibitor project, biophysical, LC-MS/MS, purified enzyme (AID 504486)
How it was run: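 Read-out: Active-site serine covalent modification, yes or no | Assay system: Purified human recombinant PAFAH2 enzyme | Control set: DMSO-only enzyme sample | Measured by: LC-MS/MS of tryptic peptides, searching for +97.053 Da serine adduct | Incubation: 30 min compound exposure at room temperature | Compound dosing: Single dose, 200 µM final inhibitor, DMSO vehicle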

outcome: active
SMILES: O=C(N1CCCC1)n1ncc(-c2ccc(-c3ccccc3)cc2)n1

Reference: PubChem BioAssay AID504486 (The Scripps Research Institute Molecular Screening Center, 2011)
